Data set [1] deals with Trypanosoma brucei rhodesiense. Briefly: Antiparasitic activity against Trypanosoma brucei rhodesiense STIB900 bloodstream forms assessed as reduction in cell viability after 70 hrs by alamar blue assay. The class given is functional, organism-based. As to conditions: for pIC50: Trypanosoma brucei, STIB900, 70 h, read-out: IC50; call rule not given here. Background: The colour change of resazurin is a common sign of viable cells or microbes.

The test system of a further data set is L6. Briefly: Cytotoxicity against in rat L6 cells assessed as reduction in cell viability after 70 hrs by alamar blue assay. It counts as cell-based. As to conditions: L6, 70 h. A digest of the protocol: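 L-6 rat skeletal myoblasts seeded at 4×10^4/mL. 37 °C, 5% CO2, 70 h, then resazurin viability read by fluorescence after 2–4 h. IC50 from sigmoidal inhibition curves.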

Data set [2] deals with Lymphocyte. Briefly: Genotoxicity in human lymphocytes assessed as micronucleated binucleate cells level at […] incubated for 20 hrs measured post 28 hrs recovery in absence of rat liver S9 fraction (reference value: 0.3%). The class given is toxicity, cell-based.
In data set [3] the test system is Lymphocyte. Description: Genotoxicity in human lymphocytes assessed as micronucleated binucleate cells level at 5 ug/mL incubated for 20 hrs measured post 28 hrs recovery in absence of rat liver S9 fraction (reference value: 0.4%). It counts as toxicity, cell-based. A digest of the protocol:
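Cultures were PHA-stimulated pooled female donor whole-blood lymphocytes, grown 48 h at 37 °C before treatment, with cytochalasin-B 6 µg/mL added at treatment. Without S9, exposure was 20 h with 28 h recovery. With rat S9, exposure was 3 h with 45 h recovery. Micronucleated binucleate cells were scored at 1000 per replicate on Giemsa-stained slides.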

The nature of data set [4]: Redox potential of the compound assessed as one electron redox potential by pulse radiolysis method. It counts as physicochemical.
For data set [5], the system named is Lymphocyte. Description: Genotoxicity in human lymphocytes assessed as micronucleated binucleate cells level at 0.03 ug/mL incubated for 24 hrs measured under no recovery condition in absence of rat liver S9 fraction (reference value: 0.50%). The class given is toxicity, cell-based.

As a reminder, the IC50 is the concentration that inhibits the measured activity by half. Broadly, the pIC50 is the IC50 on a negative log10 scale, so that one unit is a factor of ten.

Each structure is given as a SMILES string. pIC50: −log10 of the molar value. Values after ≈ are worked out from the molar mass of the structure shown.

Regarding `O=[N+]([O-])c1cn(-c2ccccc2Cl)cn1`, the IC50 result in data set [1] is “Not Active”.
`O=[N+]([O-])c1cn(-c2ccccc2Br)cn1`: in data set [1], the IC50 result is “Not Active”.
With `O=[N+]([O-])c1cn(-c2ccc(F)cc2F)cn1`, the half-maximal inhibitory concentration (IC50) entry in data set [1] is reported as “Not Active”.
For `O=[N+]([O-])c1cn(-c2c(F)cccc2F)cn1`, the IC50 entry in data set [1] is given as “Not Active”.
For the molecule `O=[N+]([O-])c1cn(-c2ccc(Cl)cc2Cl)cn1`, in data set [1], the IC50 result is “Not Active”.
Consider `O=[N+]([O-])c1cn(-c2cc(Cl)ccc2Cl)cn1`, for which the half-maximal inhibitory concentration (IC50) entry in data set [1] is reported as “Not Active”.
With `Cc1ccc(-n2cnc([N+](=O)[O-])c2)c(Br)c1`, in data set [1], the half-inhibitory concentration (IC50) entry is given as “Not Active”.
The same measure, in the same setting: next, `Cc1ccc(-n2cnc([N+](=O)[O-])c2)c(C)c1`: “Not Active”.
For the molecule `COc1ccc(-n2cnc([N+](=O)[O-])c2)c(OC)c1`, the IC50 entry in data set [1] is listed as “Not Active”.
On the same count and under the same terms, as for `COc1ccc(-n2cnc([N+](=O)[O-])c2)cc1OC`, the entry is “Not Active”.
On to `O=[N+]([O-])c1cn(-c2ccc3c(c2)OCO3)cn1`, for which the pIC50 in data set [1] is 6.03. Further, the concentration for half-maximal inhibition (IC50) in the data set on L6 was greater than 90 µg/mL.
For `O=[N+]([O-])c1cc[n+]([O-])c2ccccc12` [4-NITROQUINOLINE-1-OXIDE], the Activity was determined as 4.8% in the data set with Lymphocyte [2] and 3.5% in the data set with Lymphocyte [3].
Turning to `NCCCC(N)(C(=O)O)C(F)F` (configuration not stated) [EFLORNITHINE], the pIC50 in data set [1] was 5.42. The half-inhibitory concentration (IC50) with L6 worked out at 12 µg/mL (≈ 65.9 µM).
Regarding `CSc1ccc(OCc2ncc([N+](=O)[O-])n2C)cc1` [FEXINIDAZOLE], in data set [1], the negative-log IC50 (pIC50) was 5.59. In addition, the IC50 in the data set on L6 is greater than 90 µg/mL. In data set [4], the Activity is listed as -511 mV.
On to `Nc1nc(N)nc(Nc2ccc([As]3SCC(CO)S3)cc2)n1` (configuration not stated) [MELARSOPROL], for which, in the data set on L6, the IC50 was 1.3 µg/mL.
Consider `Cc1ncc([N+](=O)[O-])n1CCO` [METRONIDAZOLE], for which the Activity in data set [4] was -516 mV.
For `CC[C@]1(O)C[C@@H]2CN(CCc3c([nH]c4ccccc34)[C@@](C(=O)OC)(c3cc4c(cc3OC)N(C)[C@H]3[C@@](O)(C(=O)OC)[C@H](OC(C)=O)[C@]5(CC)C=CCN6CC[C@]43[C@@H]65)C2)C1` [VINBLASTINE], the Activity with Lymphocyte [5] came out at 6.06%.

Values taken from ChEMBL document CHEMBL2150875, “1-Aryl-4-nitro-1H-imidazoles, a new promising series for the treatment of human African trypanosomiasis” (Eur J Med Chem, 2011).
